Source: publication PMC3966479 (Science (New York, N.Y.), 2013)

How the values were obtained:
THP1 macrophages = test: In vitro phagocytosis of opsonized nanobeads by THP1 macrophages; type: cell-based, human; conditions: THP1, DMSO solvent
Procedure, shortened: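 Fluorescent 100-nm streptavidin-coated polystyrene beads, opsonized with antistreptavidin antibody, with or without attached hCD47, given to THP1 cells in vitro. Phagocytosis scored at 45 min. Cultures fixed without permeabilization, and non-ingested beads immunostained with a secondary antibody against the antistreptavidin opsonin. Data as means ± SEM.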

macrophages / phagocytes = test: Circulation of nanobeads in NSG mice; type: in vivo, mouse (NSG); conditions: opsonized nanobeads, i.v.
[1] = Organ localization of nanobeads by whole-body NIRF imaging; type: in vivo, mouse (NSG); conditions: NIRF beads

Cc1ccc2c(c1)C(=O)C1(O)CCN(c3ccccc3)C1=N2 (stereo not shown) [blebbistatin]
inhibition of uptake by 50 µM compound (THP1 macrophages; 50 µM, inhibition of myosin-IIA): inhibited

O=S(=O)(O)c1ccc2cc(N=Nc3cc(S(=O)(=O)O)c4cccnc4c3O)ccc2c1 [NSC-87877]
reversal of hCD47 inhibition of uptake (THP1 macrophages; SHP1 inhibition, hCD47 beads): blocks the inhibition of uptake by hCD47

B1: mCD47: recombinant mouse CD47 (protein, UniProt Q61735 19-303, looked up)
Leukocyte surface antigen CD47: QLLFSNVNSIEFTSCNETVVIPCIVRNVEAQSTEEMFVKWKLNKSYIFIYDGNKNSTTTDQNFTSAKISVSDLINGIASLKMDKRDAMVGNYTCEVTELSREGKTVIELKNRTVSWFSPNEKILIVIFPILAILLFWGKFGILTLKYKSSHTNKRIILLLVAGLVLTVIVVVGAILLIPGEKPVKNASGLGLIVISTGILILLQYNVFMTAFGMTSFTIAILITQVLGYVLALVGLCLCIMACEPVHGPLLISGLGIIALAELLGLVYMKFVASNQRTIQPPRNR
effect on circulation / clearance of nanobeads (macrophages / phagocytes): enhanced persistence in circulation | splenic / organ localization of nanobeads [1]: moderate but suppressed splenic localization
